The source of these data is ChEMBL document CHEMBL1155261, “Synthesis and biological evaluation of SANT-2 and analogues as inhibitors of the hedgehog signaling pathway” (Bioorg Med Chem, 2009).

Data set [1] concerns Oryzias latipes. Description: Teratogenic activity in Oryzias latipes CAB embryo assessed as induction of cyclopia phenotype at 0.01 to 100 uM. It is filed as organism-based. The note with it: in vivo. Put shortly:
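CAB-strain medaka kept at 26 °C on a 14:10 h light/dark cycle. Fertilized eggs exposed from 4–5 hpf to 5 days post fertilisation at 26 °C in tap water (pH 8–8.2) with 0.1% methylene blue. Compounds added from ethanol stocks at 1% final solvent; controls received 1% ethanol. Embryos inspected visually for cyclopia (reduced eye distance).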

In data set [2] the target is Sonic hedgehog protein (Mus musculus) (UniProt Q62226). The data set can be described thus: Ratio of compound IC50 to cyclopamine IC50 for inhibition of SHH in mouse Shh-Light2 cells. It is filed as functional, cell-based. The note with it: Shh Light II.
Data set [3] deals with Oryzias latipes. The data set can be described thus: Teratogenic activity in Oryzias latipes embryo assessed as induction of cyclopia phenotype at 12.5 uM. The format is organism-based. To be noted: in vivo. Put shortly: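 Medaka (CAB strain) fertilized eggs, collected within 1–2 h post fertilization, exposed from 4–5 hpf to 5 days post fertilisation at 26 °C in tap water (pH 8–8.2) with 0.1% methylene blue; compounds added from ethanol stocks, final 1% ethanol, controls 1% ethanol. Tested range 0.01–100 µM. Embryos visually scored for cyclopia (reduced eye distance).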

Regarding `CCOc1cc(C(=O)Nc2ccc(Cl)c(-c3nc4ccccc4[nH]3)c2)cc(OCC)c1OCC`, in data set [1], the Activity result is on record as “Non-toxic”.
`COc1cc(C(=O)Nc2ccc(Cl)c(-c3nc4ccccc4[nH]3)c2)cc(OC)c1OC`: the Activity result in data set [1] is given as “Non-toxic”.
As for `COc1ccccc1C(=O)Nc1ccc(Cl)c(-c2nc3ccccc3[nH]2)c1`, in data set [2], the Ratio IC50 was 1.5.
As for `O=C(Nc1ccc(Cl)c(-c2nc3ccccc3[nH]2)c1)c1ccccc1`, the Ratio IC50 in data set [2] was determined as 8.
Regarding `O=C(Nc1ccc(Cl)c(-c2nc3ccccc3[nH]2)c1)c1cccc(C(F)(F)F)c1`, the Ratio IC50 in data set [2] amounted to 11. In data set [1], the Activity result is given as “Non-toxic”.
For the compound `O=C(Nc1ccc(Cl)c(-c2nc3ccccc3[nH]2)c1)c1ccc(Cl)cc1`, the Ratio IC50 in data set [2] was found to be 5.9.
The same measure, in the same setting: with `O=C(Nc1ccc(Cl)c(-c2nc3ccccc3[nH]2)c1)c1ccc(F)cc1` the figure was 5.2.
On the same count and under the same terms, with `CCOc1cc(C(=O)Nc2cccc(-c3nc4ccccc4[nH]3)c2)cc(OCC)c1OCC` the figure was 1.
For `N#Cc1ccc(C(=O)Nc2ccc(Cl)c(-c3nc4ccccc4[nH]3)c2)cc1`, in data set [2], the Ratio IC50 turned out to be 7.1.
For the compound `COc1ccc(C(=O)Nc2ccc(Cl)c(-c3nc4ccccc4[nH]3)c2)cc1`, the Ratio IC50 in data set [2] stood at 11.
For `CN(C)c1ccc(C(=O)Nc2ccc(Cl)c(-c3nc4ccccc4[nH]3)c2)cc1`, in data set [2], the Ratio IC50 worked out at 6.9.
For the compound `CC1=C2C[C@H]3[C@@H](CC=C4C[C@@H](O)CC[C@@]43C)[C@@H]2CC[C@]12O[C@@H]1C[C@H](C)CN[C@H]1[C@H]2C` [CYCLOPAMINE], the Ratio IC50 in data set [2] is 11. Moreover, the figures for the Activity result in data set [1] and in data set [3] were “Non-toxic” and “Toxic”, respectively.
